28 molecules from ChEMBL document CHEMBL1914440, “Discovery of potent, selective, and orally bioavailable alkynylphenoxyacetic acid CRTH2 (DP2) receptor antagonists for the treatment of allergic inflammatory diseases” (J Med Chem, 2011) can be followed below.

Activity calls are given as the source filed them. The calls are words filed in the database; no cut-off is given here.

Series [1] in a line: Intrinsic clearance in rat liver microsomes assessed per mg of protein at 1 uM by LC/MS/MS analysis. The format is ADME, Microsome.
Series [2] can be described thus: Intrinsic clearance in human liver microsomes assessed per mg of protein at 1 uM by LC/MS/MS analysis. The format is ADME, Microsome. (In general: Liver microsomes are a subcellular fraction often used to study metabolism.)
Series [3] has as its target T1, Prostaglandin D2 receptor 2 (Homo sapiens, UniProt Q9Y5Y4).
T1 sequence (Q9Y5Y4 whole entry): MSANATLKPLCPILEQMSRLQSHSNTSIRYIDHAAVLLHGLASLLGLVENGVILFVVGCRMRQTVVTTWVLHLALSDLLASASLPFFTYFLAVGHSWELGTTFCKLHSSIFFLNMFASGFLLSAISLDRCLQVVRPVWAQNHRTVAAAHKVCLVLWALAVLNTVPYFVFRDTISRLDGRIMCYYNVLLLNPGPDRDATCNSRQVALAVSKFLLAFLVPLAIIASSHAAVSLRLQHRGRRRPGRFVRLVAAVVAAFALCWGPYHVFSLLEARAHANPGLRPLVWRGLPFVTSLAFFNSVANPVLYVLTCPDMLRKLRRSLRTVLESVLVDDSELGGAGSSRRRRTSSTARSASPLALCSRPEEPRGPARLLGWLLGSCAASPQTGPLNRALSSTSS
The experiment in a line: Displacement of [3H]PGD2 from human CRTH2 expressed in chinese hamster CHO cells by liquid scintillation counting. The format is cell-based. Put shortly:
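Scintillation proximity competition assay: 2–5 μg human CRTH2 cell membranes, 1.5 nM [3H]PGD2, WGA-SPA beads, 10 mM HEPES/KOH pH 7.4, 10 mM MnCl2, protease inhibitors, 1% DMSO; 90 min, room temperature, shaking. Nonspecific binding defined with 1 μM PGD2. Ki by Cheng–Prusoff, mean of ≥3 independent dose–response experiments.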
In general terms: Displacement assays read how much labelled ligand stays bound in the presence of the test substance.

Series [4] is described as follows: Clearance in BALB/c mouse at 5 mg/kg, po by LC/MS/MS analysis. Also noted: dose 5 mg/kg, route oral. The format is ADME, organism-based. The note with it: in vivo.
Series [5] is described as follows: Percentage unbound in rat plasma. The format is ADME, cell-free.
Series [6] is described as follows: Percentage unbound in human plasma. The format is ADME, cell-free.
A short description of series [7]: Percentage unbound in mouse plasma. The format is ADME, cell-free.
Series [8] can be described thus: AUC in BALB/c mouse at 5 mg/kg, po. The format is ADME, organism-based. Also noted: dose 5 mg/kg, route oral. The note with it: plasma. In outline:
(§1)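 Mouse PK after a 5 mg/kg oral dose.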

In series [9] the target is T2, Prostaglandin D2 receptor 2 (Homo sapiens) (UniProt Q9Y5Y4).
T2 sequence (whole entry): T1 sequence (Q9Y5Y4 whole entry)
The series is described as follows: Partial agonist activity at human CRTH2 expressed in chinese hamster CHO cells by cellular dielectric spectroscopy relative to PGD2. The format is functional, cell-based. Put shortly: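 CHO-CRTH2 cells seeded at 100000/well, grown 24 h at 37 °C, washed into HBSS/10 mM HEPES pH 7.4 with 1% DMSO; impedance recorded. Agonism: compound alone, 25 min read. Antagonism: PGD2 at EC80 added to cell–compound mixture, 25 min read. Run with 0.1% BSA.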

The nature of series [10]: Oral bioavailability in BALB/c mouse at 5 mg/kg by LC/MS/MS analysis. The format is ADME, organism-based. The note with it: in vivo. Put shortly:
as §1

Take `Cc1ccc(S(=O)(=O)N2CCCCC2C)cc1C#Cc1cc(Cl)ccc1OCC(=O)O` (stereo unspecified): the intrinsic clearance (microsomal CLint) at 1 µM in series [1] is 418 µL/min/mg; in series [2], 89 µL/min/mg. Further, in [3], the Ki came to 1.9 nM.
In turn, `CC(C)S(=O)(=O)c1ccc(Cl)c(C#Cc2cc(Cl)ccc2OCC(=O)O)c1` gave a Ki in series [3] of 2.9 nM. In [4], this molecule showed a CL/F of 11.7 mL/min/kg.
Take `Cc1ccc(S(=O)(=O)N(C)CC(C)C)cc1C#Cc1cc(Cl)ccc1OCC(=O)O`: the results for the microsomal CLint at 1 µM in [1] and in series [2] were 119 µL/min/mg and 79 µL/min/mg, respectively. In addition, in series [3], the Ki stood at 4.2 nM.
`Cc1ccc(S(=O)(=O)NC(C)C)cc1C#Cc1cc(Cl)ccc1OCC(=O)O`: the microsomal CLint at 1 µM in series [1] is 12 µL/min/mg; in [2], less than 10 µL/min/mg. The fraction unbound was 0.004 in series [5], 0.004 in [6] and 0.01 in [7]. In addition, the inhibition constant (Ki) in [3] came out at 3.4 nM.
As for `Cc1ccc(S(C)(=O)=O)cc1C#Cc1cc(Cl)ccc1OCC(=O)O`, the microsomal CLint at 1 µM turned out to be 18 µL/min/mg in series [1] and 14 µL/min/mg in series [2]. The values for the fraction unbound in series [5], in series [6] and in series [7] were 0.014, 0.017 and 0.027, respectively. Also, the Ki in series [3] stood at 5 nM. For the same molecule, the AUC in series [8] is 1800 ng·h/mL. The same molecule showed a CL/F in series [4] of 23.3 mL/min/kg. Besides, in [9], the Emax amounted to 10%. Moreover, the bioavailability in [10] is 49%.
`CCCS(=O)(=O)c1cccc(C#Cc2cc(C#N)ccc2OCC(=O)O)c1` registered a Ki in series [3] of 21 nM. Further, the Emax in [9] turned out to be 30%.
On to `CS(=O)(=O)c1ccc(F)c(C#Cc2cc(Cl)ccc2OCC(=O)O)c1`, for which the fraction unbound in series [5] was 0.011; in series [6] it was 0.013; in [7], 0.054. This molecule gave a Ki in series [3] of 3.3 nM. The same molecule gave an AUC in series [8] of 3240 ng·h/mL. Moreover, the CL/F in [4] is 6.67 mL/min/kg. In series [9], the Emax worked out at 10%. In addition, the bioavailability in [10] was 24%.
The molecule `CC(C)S(=O)(=O)c1ccc(F)c(C#Cc2cc(Cl)ccc2OCC(=O)O)c1` showed a Ki in series [3] of 4 nM. Besides, in series [4], the CL/F is 5.83 mL/min/kg. Also, the bioavailability in series [10] stood at 130%.
For `O=C(O)COc1ccc(Cl)cc1C#Cc1cccc(S(=O)(=O)CCO)c1`, the figures for the fraction unbound in series [5], in series [6] and in series [7] were 0.081, 0.047 and 0.3, respectively. In [3], this molecule displayed a Ki of 10 nM.
Regarding `CC(C)c1ccc(S(C)(=O)=O)cc1C#Cc1cc(Cl)ccc1OCC(=O)O`, the fraction unbound in series [5] was 0.004; in series [6], 0.003; in [7], 0.013. The Ki in [3] was 4.6 nM. Further, in [8], the AUC is 2650 ng·h/mL. In series [4], this molecule gave a CL/F of 8.33 mL/min/kg. Further, the bioavailability in series [10] amounted to 29%.
Regarding `COCCN(C)S(=O)(=O)c1ccc(C)c(C#Cc2cc(Cl)ccc2OCC(=O)O)c1`, the values for the microsomal CLint at 1 µM in series [1] and in [2] were 49 µL/min/mg and 32 µL/min/mg, respectively. In addition, the fraction unbound in series [5] turned out to be 0.007; in series [6], 0.006; in [7], 0.007. For the same molecule, the affinity in series [3] corresponds to a Ki of 4.1 nM.
For `CN(C)S(=O)(=O)c1ccc(F)c(C#Cc2cc(Cl)ccc2OCC(=O)O)c1`, the microsomal CLint at 1 µM in series [1] and in series [2] was less than 10 µL/min/mg throughout. The figures for the fraction unbound in [5], in series [6] and in series [7] were 0.007, 0.009 and 0.029, respectively. This molecule also gave a Ki in series [3] of 3.1 nM. Moreover, the CL/F in [4] was 10 mL/min/kg.
Regarding `Cc1ccc(S(=O)(=O)CCCO)cc1C#Cc1cc(Cl)ccc1OCC(=O)O`, the fraction unbound was 0.018 in series [5], 0.015 in [6] and 0.048 in [7]. The same molecule came in with a Ki in series [3] of 8 nM.
Turning to `CCNS(=O)(=O)c1ccc(C)c(C#Cc2cc(Cl)ccc2OCC(=O)O)c1`, the microsomal CLint at 1 µM was 24 µL/min/mg in [1] and less than 10 µL/min/mg in series [2]. Also, the fraction unbound stood at 0.008 in series [5], 0.005 in series [6] and 0.008 in [7]. Moreover, affinity in series [3] was put at a Ki of 4.4 nM.
In series [3], `CCCS(=O)(=O)c1ccc(C)c(C#Cc2cc(C#N)ccc2OCC(=O)O)c1` registered a Ki of 7 nM. This molecule had an AUC in series [8] of 1370 ng·h/mL. Moreover, the CL/F in series [4] is 18.3 mL/min/kg. The result in series [9] was inactive. Also, in series [10], the bioavailability was found to be 24%.
Turning to `CC(C)c1ccc(S(C)(=O)=O)cc1C#Cc1cc(C#N)ccc1OCC(=O)O`, the affinity in [3] corresponds to a Ki of 12 nM. Also, in series [8], the AUC came to 151 ng·h/mL. This molecule also showed a CL/F in series [4] of 145 mL/min/kg. The bioavailability in series [10] was determined as 26%.
In turn, `CS(=O)(=O)c1cccc(C#Cc2cc(Cl)ccc2OCC(=O)O)c1` had a Ki in series [3] of 15 nM. For the same molecule, in [9], the Emax turned out to be 10%.
For `CCCS(=O)(=O)c1ccc(Cl)c(C#Cc2cc(Cl)ccc2OCC(=O)O)c1`, the microsomal CLint at 1 µM in series [1] and in series [2] was less than 10 µL/min/mg in each case. Also, the results for the fraction unbound in series [5], in [6] and in [7] were 0.002, 0.003 and 0.006, respectively. In series [3], this molecule showed a Ki of 2.1 nM. The molecule further had an apparent clearance CL/F in [4] of 16.7 mL/min/kg. For the same molecule, the bioavailability in [10] amounted to 112%.
With `O=C(O)COc1ccc(Cl)cc1C#Cc1ccc2c(c1)S(=O)(=O)c1ccccc1-2`, the affinity in series [3] corresponds to a Ki of 12 nM. In series [6], this molecule showed a free fraction (fraction unbound) of less than 0.001. The molecule also showed a CL/F in [4] of 1.67 mL/min/kg.
In the case of `COCCNS(=O)(=O)c1ccc(C)c(C#Cc2cc(Cl)ccc2OCC(=O)O)c1`, the microsomal CLint at 1 µM in series [1] and in [2] was less than 10 µL/min/mg in each case. The same molecule came in with a Ki in [3] of 3.6 nM. In series [8], the AUC stood at 831 ng·h/mL. The same molecule had an apparent clearance CL/F in [4] of 33.3 mL/min/kg. Further, the bioavailability in series [10] amounted to 33%.
On to `CCCS(=O)(=O)c1cccc(C#Cc2cc(-c3ccccc3)ccc2OCC(=O)O)c1`, for which affinity in series [3] was put at a Ki of 19 nM. This molecule also displayed an Emax in series [9] of 68%.
As for `O=C(O)COc1ccc(Cl)cc1C#Cc1ccc(CO)cc1F`, the microsomal CLint at 1 µM in series [1] and in series [2] was less than 10 µL/min/mg throughout. Moreover, the Ki in series [3] turned out to be 28 nM. In addition, the CL/F in series [4] is 35 mL/min/kg. Besides, the bioavailability in series [10] came to 3%.
With `O=C(O)COc1ccc(C(F)(F)F)cc1C#Cc1ccccc1Cl`, the Ki in [3] worked out at 12 nM. The molecule further registered an Emax in series [9] of 60%.
Regarding `Cc1ccc(S(=O)(=O)N(C)C)cc1C#Cc1cc(Cl)ccc1OCC(=O)O`, the intrinsic clearance (microsomal CLint) at 1 µM in series [1] was 22 µL/min/mg; in series [2], less than 10 µL/min/mg. In addition, the fraction unbound in series [5] is 0.004; in series [6], 0.004; in [7], 0.01. For the same molecule, the inhibitory constant (Ki) in series [3] amounted to 5 nM.
In series [3], `O=C(O)COc1ccc(Cl)cc1C#Cc1cccnc1` had a Ki of 117 nM. The unbound share (fraction unbound) in series [6] came to 0.029.
In the case of `Cc1ccc(S(=O)(=O)N2CCOCC2)cc1C#Cc1cc(Cl)ccc1OCC(=O)O`, the microsomal CLint at 1 µM in series [1] was 10 µL/min/mg; in series [2], less than 10 µL/min/mg. The same molecule showed a Ki in [3] of 3.6 nM. In series [8], this molecule displayed an AUC of 1220 ng·h/mL. The molecule further gave a CL/F in series [4] of 31.7 mL/min/kg. Besides, in series [10], the bioavailability stood at 48%.
For `Cc1ccc(S(=O)(=O)N(C)C(C)C)cc1C#Cc1cc(Cl)ccc1OCC(=O)O`, the intrinsic metabolic clearance (microsomal CLint) at 1 µM in [1] was 64 µL/min/mg; in [2], less than 10 µL/min/mg. This molecule had an inhibition constant Ki in series [3] of 3.8 nM. For the same molecule, the fraction unbound in series [6] came out at 0.002; in series [7], 0.005.
In the case of `CCCc1ccc(S(C)(=O)=O)cc1C#Cc1cc(Cl)ccc1OCC(=O)O`, the fraction unbound came to 0.002 in series [5], 0.002 in [6] and 0.006 in [7]. In addition, the Ki in series [3] is 8.6 nM.

The term microsomal CLint denotes the capacity of the preparation to metabolise the compound, expressed as a volume cleared per time. A low value points to slow turnover. Broadly, the Ki is the equilibrium dissociation constant of an inhibitor or competing ligand from its target. A lower Ki goes with higher affinity. By CL/F is commonly meant clearance divided by bioavailability, as obtained after extravascular dosing. As usually defined, the fraction unbound is free concentration divided by total concentration. By AUC is commonly meant concentration integrated over time. High values mean more exposure, low ones less exposure. One may read the Emax as the greatest response seen or fitted, relative to the assay's reference.
